According to paper PMC9933231 (ACS Omega, 2023):
In brackets after ≈: the same amount, converted by molar mass.

Columns and labels:
Cytotoxicity assay [1] = type: cell-based; conditions: human, HaCaT keratinocytes
In short: (§1)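 Cells were kept in RPMI 1640 with 10% FBS, penicillin and streptomycin at 37 °C in humidified 5% CO2, and subcultured every 3–4 days. They were seeded at 1 × 10^4 cells/well and left 24 h. Medium was then replaced with test samples, with doxorubicin as reference, for 24 h at 37 °C. CellTiter-Blue was added for 2 h at 37 °C, and fluorescence was read at ex 560/em 590 nm.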

Cytotoxicity assay [2] = type: cell-based; conditions: human, HepG2 cells
In short: as §1

`COc1cccc2c1C(=O)c1c(O)c3c(c(O)c1C2=O)C[C@@](O)(C(=O)CO)C[C@@H]3O[C@H]1C[C@H](N)[C@H](O)[C@H](C)O1` [doxorubicin] showed an IC50 at 24 h (Cytotoxicity assay [1]) of 19.8 ± 0.8 µg/mL (≈ 36.4 µM) and an IC50 at 24 h (Cytotoxicity assay [2]) of 11.4 ± 0.5 µg/mL (≈ 21 µM).
